# Compound activity as filed in PubChem BioAssay.
# ERp5 block = inhibitors of ERp5-driven insulin aggregation, primary screen, biochemical, turbidity, absorbance 650 nm, single point. Protein disulfide-isomerase A6 (Homo sapiens), Q15084. 90 min. inhibition, % at 9.99 µM. 0.05% of 350,000 active. AID 651711, 2012;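 active means mean replicate inhibition above about 25%, with every replicate also reaching it, limit read from the data, passing the limit was not always enough; inconclusive means only one of those two criteria met; inactive means neither criterion met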
# PDI inh = inhibitors of human PDI, primary screen, biochemical, turbidity, single point, plate reader; PDI insulin aggregation turbidity, A650, 90 min; inhibition, % at 10 µM; 0.052% of 350,000 active; AID 588391, 2011;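 active means mean inhibition across replicates of 30% or more, whatever share of single replicates reach that level; inconclusive means mean inhibition below 30% while every single replicate reaches 30%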
# Target sequence (P07237 whole entry, looked up): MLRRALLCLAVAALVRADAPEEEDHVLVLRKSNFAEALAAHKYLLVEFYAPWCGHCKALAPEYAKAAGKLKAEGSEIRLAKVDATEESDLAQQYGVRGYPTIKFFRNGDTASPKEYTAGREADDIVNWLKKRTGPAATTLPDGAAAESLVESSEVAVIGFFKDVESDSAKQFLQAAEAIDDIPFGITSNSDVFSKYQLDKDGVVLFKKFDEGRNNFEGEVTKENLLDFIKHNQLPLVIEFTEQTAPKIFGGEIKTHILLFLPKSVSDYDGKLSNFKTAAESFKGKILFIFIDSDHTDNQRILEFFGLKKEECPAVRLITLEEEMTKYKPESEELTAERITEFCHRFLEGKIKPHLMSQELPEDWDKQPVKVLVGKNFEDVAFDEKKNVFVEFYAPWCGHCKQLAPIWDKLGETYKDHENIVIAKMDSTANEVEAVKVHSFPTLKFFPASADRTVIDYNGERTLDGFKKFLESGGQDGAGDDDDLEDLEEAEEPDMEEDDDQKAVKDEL
# FGF22 binding = binders of human FGF22 protein, primary screen, FGF22 synaptogenesis inhibitor project, biophysical, thermal shift, single point. activity (Tm shift, normalised), % at 9.99 µM. recombinant FGF22 thermal shift, SYPRO orange fluorescence; percent of sucrose octasulfate shift, DMSO zero. Fibroblast growth factor 22 (Homo sapiens), Q9HCT0. 1.5% of 340,000 active;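 active means mean Tm shift, scaled 0 neutral to 100 positive control, at about 1.3% or above, every replicate too, limit read from the data; inconclusive means no clear call, values can overlap the other calls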
# ARNT TACC3 PPI = disruptors of ARNT/TACC3 protein interaction, primary screen, biochemical, AlphaScreen, single concentration | AlphaScreen His-ARNT PAS-B/GST-TACC3 binding, luminescence; TACC3 fragment carries E629A point mutation | 0.66% of 390,000 active | Transforming acidic coiled-coil-containing protein 3 (Homo sapiens), Q9Y6A5 | AID 623870, 2012 | inhibition, % at 9.99 µM;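 active means mean inhibition of replicates at least 50% and at least half of replicates each reaching 50%; inconclusive means half or more replicates reach 50% but mean below 50%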;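 further: 0% = complete ARNT plus TACC3 wells and 100% = ARNT alone without TACC3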
# FN deposit inh = inhibitors of fibronectin matrix deposition, primary screen, AH1F cells, Alexa488-fibronectin fluorescence, plate reader. AID 743247, 2014. 0.086% of 350,000 active. inhibition, % at 12.6 µM. AH1F fibroblasts, overnight;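 active means mean inhibition across replicates of 30% or more, regardless of how many single replicates reach that level; inconclusive means mean under 30% yet at least half of replicates reach 30%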;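 further: positive control wells lacked labelled fibronectin entirely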
#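 Assay system: AH1F fibroblast monolayer, labelled fibronectin deposition. Amount: 10000 cells per well. Also added: labelled fibronectin 24 nM. Compound: single-point pinned compound. Incubation: cell attachment 1 h, compound and FN exposure overnight. Detection: fluorescence after three HBSS washes, excitation 485 nm, emission 525 nm. Read-out: inhibition of fibronectin deposition signal.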
# AF4-AF9 inh = inhibitors of AF4 peptide binding to AF9, primary screen, biochemical, AlphaScreen, biotin-AF4 peptide, FLAG-AF9, single point; inhibition, % at 10 µM; 0.47% of 350,000 active;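 active means every replicate reaching a set inhibition limit, whatever the replicate mean, cut at about 25% in these data; inconclusive means mean inhibition reaches that limit but some replicates miss it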;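 further: 0% = plate neutral control median and 100% = total signal loss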
# Starred values were filed as active, the others as inactive; ? = inconclusive; · = no result shown. A selection: hits, their analogues and other compounds. The true share with any hit is near 2.1%.
SMILES,ERp5 block,PDI inh,FGF22 binding,ARNT TACC3 PPI,FN deposit inh,AF4-AF9 inh
CCCCC(=O)N/N=C/c1ccc(Sc2cccc3cccnc23)o1,·,4,·,54*,·,·
O=[N+]([O-])c1ccccc1CN1CCN(Cc2ccccn2)CC1,-2,0,43*,-3,3,0
CCNC(=O)C1(C)CCCN(C(=O)c2ccccc2Br)C1 (centres undefined),4,-2,43*,·,-27,0
Fc1ccc(N2CCN(Cc3ccccn3)CC2)cc1,8,-7,44*,-2,8,1
CNCCCNC(=O)c1ccc(/C=N/O)nc1,2,0,0,61*,0,-2
COc1ccc2c3c([nH]c2c1)[C@H](CO)N(C(=O)c1ccc(F)cc1)CC31CN(C(=O)Nc2cccc(F)c2)C1,-1,·,0,·,·,1
O=C(CSc1nnc(-c2ccccn2)o1)Nc1ccccc1,3,6,0,·,-10,-2
Cc1ccc2nc3c(c(C(=O)OC4CCOC4=O)c2c1)CCCC3 (centres undefined),4,-3,43*,-8,-4,-2
C[C@H]1CN([C@@H](C)CO)C(=O)c2cc(C#Cc3cccnc3)cnc2O[C@H]1CN(C)Cc1ccccc1,2,·,0,10,·,-3
COc1ccc(N2CCN(CC(=O)c3ccccc3)CC2)cc1,2,8,0,-2,-4,31*
Cc1cc(C)c(Nc2cc(S(=O)(=O)O)c(N)c3c2C(=O)c2ccccc2C3=O)c(C)c1,·,-31,·,55*,5,·
CC(C)c1ccccc1NC(=S)NC(C)c1ccccc1 (centres undefined),1,-6,44*,5,-8,2
O=C(CSC1=NNC(c2ccccn2)S1)Nc1cccc(Cl)c1 (centres undefined),-1,-6,0,12,7,-3
Cc1ccccc1NC(=O)/C=C/c1cccs1,-1,-1,43*,3,2,1
COc1ccc(-c2cc(=O)[nH][nH]2)cc1OC,·,12,·,50*,·,·
C=CCc1c(C)nc(-c2ccccc2)nc1N/N=C/c1ccccc1,3,8,0,17,-1,16
Cc1ccc(/C(=N/Nc2ncnc3ccccc23)C(=O)O)cc1,1,4,0,61*,4,5
O=C(NCCc1ccc(Cl)cc1)c1ccc2c(c1)OCO2,5,-10,0,-1,·,-3
COCCn1c(N)c(C(=O)NCC2CCCO2)c2nc3ccccc3nc21 (centres undefined),·,7,·,-16,3,·
CC(C)(C)[S@](=O)N1Cc2cc(C(=O)O)nc(-c3cccc(-c4cccc(F)c4)c3)c2[C@@H]1CCO,7,·,·,·,10,-4
O=C(NCc1ccncc1)C1CCN(S(=O)(=O)c2cccc(C(F)(F)F)c2)CC1,-7,10,0,-4,7,0
O=C(Nc1cccc(NC(=O)c2ccco2)c1)c1cccc(Br)c1,0,-9,43*,2,8,1
Cc1ccc(-c2nnc(SCC(N)=O)n2C)cc1,-3,2,43*,0,-8,-2
COc1ccccc1C1=NOC(COC(=O)c2ccc([N+](=O)[O-])cc2)C1 (centres undefined),0,1,0,·,-1,0
O=S(=O)(Nc1cccc(S(=O)(=O)N2CCOCC2)c1)c1ccc(Cl)s1,?,2,43*,18,0,-1
SMILES,ERp5 block,PDI inh,FGF22 binding,ARNT TACC3 PPI,FN deposit inh,AF4-AF9 inh
O=C(O)C1CCCCC1C(=O)Nc1nc(-c2ccc(Cl)s2)cs1 (centres undefined),-1,14,43*,·,·,-5
Cc1cc(Nc2ccc(F)cc2)n2nc(C)nc2n1,2,·,0,·,24,0
CC1C(=O)NN=C1C(=O)N/N=C\c1ccc(O)cc1O (centres undefined),7,0,·,79*,-6,-5
c1ccc(-c2nc3ccccc3[nH]2)cc1,3,-1,0,-2,-3,-6
Cn1ccnc1Sc1ccccc1[N+](=O)[O-],7,3,43*,-10,3,1
CC(C)C#Cc1cnc2c(c1)C(=O)N([C@@H](C)CO)C[C@@H](C)[C@H](CN(C)C(=O)c1ccccc1F)O2,32*,·,0,4,-6,0
COc1ccccc1-c1ccc([C@H]2[C@@H](CO)N[C@@H]2CNC(=O)C2CCCC2)cc1,5,·,·,·,·,-1
CCc1nnc(SCC(=O)N2CCCc3ccccc32)nc1CC,·,3,·,-9,-2,·
COc1cc2c(cc1N)-c1ccc(N)cc1C2=O,-7,-8,-1,·,0,35*
COc1ccc(-c2nc(C#N)c(N3CCCCCC3)o2)cc1OC,2,-2,0,27,·,27*
O=C(CSc1cccc2cccnc12)N/N=C/c1ccc(F)cc1,3,0,1,44,4,·
C/C=C/c1ccc([C@@H]2[C@H](CO)N(C(=O)NCCC)[C@H]2CNC(=O)C2CCC2)cc1,·,·,·,-5,14,·
Cc1cc(-c2nn(-c3ccccc3F)cc2CN2CCC(C(N)=O)CC2)c(C)s1,3,-2,0,0,3,7
O=C(CN1CCCC1)Nc1ccc(Oc2ccc(NC(=O)CN3CCCC3)cc2)cc1,·,-4,·,4,30*,·
Cc1ccc(NC(=O)CSc2nnc3c(n2)[nH]c2ccccc23)cc1,2,2,0,0,2,3
CCCn1cnc2cc(NCc3ccccn3)ccc21,0,-3,0,33,26,43*
CC1CCN(S(=O)(=O)c2ccc(C(=O)Nc3nnc(-c4ccncc4)o3)cc2)CC1,-4,8,1,·,0,-2
Cn1nc(SCc2ccccc2)c(=O)n(C(c2ccccc2)c2ccccc2)c1=O,8,2,0,-2,-1,1
